# Source: ChEMBL document CHEMBL4513216, “Probing the Open Global Health Chemical Diversity Library for Multistage-Active Starting Points for Next-Generation Antimalarials” (ACS Infect Dis, 2020)
# Assay: Toxicity liver stage against HepG2, at 10uM
# Format: cell-based
# Parameters: test concentration 10 uM, cell line HepG2-A16-CD81EGFP
# Conditions: human, HepG2-A16-CD81EGFP cells; read-out: INHIBITION
# How it was run: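 Uninfected HepG2-A16-CD81EGFP cells, 3 × 10^3 per well, 1536-well, plated on prespotted compound at 10 μM final, parasite-free screening media added to match infected plates; puromycin 10 μM positive, DMSO 0.5% negative; run in parallel with 48 h PbLuc assay at 37 °C, 5% CO2; viability by CellTiter-Glo luminescence, normalized to controls.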
row,SMILES,cytotoxicity at 10 µM [%]
1,CN1CCOC[C@H]1c1nc(-c2cccc(F)c2)c[nH]1,-3.68
2,Cc1cc2nc(CO[C@H]3CN(C(=O)C4CC4)C[C@H]3F)[nH]c2cc1C,-43.4
3,CCC1CN(CC(=O)NCCN2CCCCC2)c2ccccc2S1 (stereo not drawn),-10
4,CN1C[C@H](O)[C@]2(CCN(C(=O)COc3ccccc3)C2)S1(=O)=O,1.32
5,COc1ccc2nnc(CCC(=O)NCc3cccn3C)n2n1,-10.1
6,O=c1c(S(=O)(=O)N2CCCCC2)cccn1Cc1ccccc1Cl,10.6
7,Cc1cc(CNC(=O)c2ccno2)c(C)o1,-6.39
8,Cc1ccccc1C(=O)N1CCCn2cnc(CN3CCCC3=O)c2C1,10.2
9,O=C(NCCN1CCC(c2cccs2)CC1)Nc1cccs1,-20.6
10,O=C(COc1coc(CN2CCCCC2)cc1=O)NCc1ccccc1,-7.25
11,COCC1CC2(CCN(C(=O)c3cccc(C)c3)CC2)CO1 (stereo not drawn),-5.15
12,O=C(c1ccc(F)c(F)c1)N1CCN2CCCC2C1 (stereo not drawn),-7.09
13,CC(C)c1cc2c(s1)NC(c1ccccc1)NC2=O (stereo not drawn),8.82
14,CCOc1cc(C(=O)N2CCN(CC)CC2)cc2occc12,4.37
15,Oc1ccccc1-c1n[nH]c(C2CC2)n1,5.84
16,CCS(=O)(=O)N1CCC(c2nn(CCN(C)C)c3ncccc23)C1 (stereo not drawn),-4.88
17,CCC1CNCc2cc3c(OC)ccc(OC)c3nc2O1 (stereo not drawn),-4.22
18,O=C1CN([C@@H]2CC[C@@H](NS(=O)(=O)c3ccc(F)cc3)[C@H]2O)CCN1,-2.11
19,CC(=O)N1CCC(Cc2ccc(-c3ccnn3C)nc2)CC1,2.74
20,Cc1cc(N2CCC(O)CC2)nc(C2CCCN2C)n1 (stereo not drawn),-1.89
21,Cc1cccc(CN2CCCC3(Cc4ccccc4CNC3=O)C2)n1 (stereo not drawn),5.37
22,CC(C)(C)NCC(=O)N1CCCC(n2ccnc2)C1 (stereo not drawn),0.462
23,CCOCc1ccc(NCc2cnc(N3CCN(C)CC3)nc2)cc1,12.1

row,SMILES,cytotoxicity at 10 µM [%]
1,O=C(CN1C(=O)CCCc2sccc21)NC1CCc2nccn2C1 (stereo not drawn),9.29
2,COc1ccccc1CC(C)CC(=O)NS(=O)(=O)C(C)C (stereo not drawn),4.56
3,N#Cc1cc(F)ccc1CN1CCCCC1Cn1cncn1 (stereo not drawn),5.41
4,CNC(=O)c1coc(-c2csc(C)n2)c1,6.96
5,CCS(=O)(=O)NCCN1CCc2ccc(F)cc2C1C (stereo not drawn),6.88
6,CC(Nc1ccn(CCS(C)(=O)=O)n1)c1ccc(C#N)cc1 (stereo not drawn),8.64
7,Cc1cccc(COc2ccc(C(C)NS(N)(=O)=O)cc2)c1 (stereo not drawn),-6.96
8,CSc1ncccc1C(=O)Nc1ccc(Cn2ccccc2=O)cc1,2.77
9,CCC(C)(C)NC(=O)c1ccc(NC(=O)NCc2cc(C)no2)cc1,0.696
10,COC(=O)N(C)CCCC(=O)Nc1[nH]nc(-c2ccncc2)c1C,-0.946
11,COC(CNC(=O)c1ccc(NC(C)=O)cc1)c1cccc(Cl)c1 (stereo not drawn),7.72
12,Cc1cnc2c(S(=O)(=O)NC(=O)C(C)OCC3CC3)cccc2c1 (stereo not drawn),-1
13,CC(C)NC(=O)C(C(C)C)n1cnc2cc(F)c(F)cc21 (stereo not drawn),12.5
14,CC(=O)N(C)C1CCN(C(=O)c2cccc3c2ccn3C)CC1,1.56
15,COCCOCCC(=O)Nc1c(-c2ccc(F)cc2)ncn1C,-3.31
16,FC(F)c1nnc2ccc(N3CCC4(CCOC4)C3)nn12 (stereo not drawn),9.2
17,Cc1nnc(CN(Cc2cccc(Br)c2)C2CC2)o1,3.94
18,Cc1nsc(NCc2ccc(CS(=O)(=O)NC(C)C)cc2)n1,-2.8
19,CCCn1nc2c(cc1=O)CN(CC(=O)N(C)c1nccs1)CC2,1.25
20,COc1cccc(C2=CCN(CCN3CCOC3=O)CC2)c1,-7.52
21,CCc1noc(CN(C)C(=O)C(C)(C)Oc2cccc(Cl)c2)n1,-3.63
22,CN1CCN(C(=O)CCc2cc(Br)cs2)CC1,-5.35
23,Cc1ccc(NC(=O)NC(C)c2nc[nH]n2)s1 (stereo not drawn),-2.18

row,SMILES,cytotoxicity at 10 µM [%]
1,CCC(C)(NCC(=O)Nc1ccccc1)c1nc(C)cs1 (stereo not drawn),-8.66
2,O=C(NCCCn1cccn1)N1CCCC1c1ccncc1 (stereo not drawn),21.5
3,Cc1nnc(NCC2(c3ccccc3)CC2)c(C#N)c1C,3.51
4,CC(CNC(=O)Nc1ccc(N(C)C)nc1)Cn1cccn1 (stereo not drawn),6.95
5,CS(=O)(=O)CCNC(=O)C1(c2cccc(Cl)c2)CCCCC1,8.68
6,CS(=O)(=O)NCC1CCCN(C(=O)Nc2ccccc2Cl)C1 (stereo not drawn),-9.73
7,Cc1cc(C)n(CC2CCCN2C(=O)c2ccc3c(c2)nnn3C)n1 (stereo not drawn),-17.3
8,CCc1cnc(N2CC3(CCN(S(=O)(=O)C4CC4)C3)C2)nc1,-109
9,O=C(NCC1Cn2nnc(-c3cccc(F)c3)c2CO1)c1ccc[nH]1 (stereo not drawn),1.46
10,O=C(NC1CCCC1)N1CCC2(CC1)CC(Oc1cccnc1)CO2 (stereo not drawn),-5.6
11,O=C1OCCN1Cc1cccc(C(F)(F)F)c1F,-0.524
12,Nc1nc(CCCNC(=O)C2CCCN(Cc3ccco3)C2)cs1 (stereo not drawn),-0.745
13,COc1cc(C)cc(OC)c1C(C(=O)O)N(C)Cc1c(C)nn(C)c1C (stereo not drawn),7.34
14,Cc1cc(C)n(C2CN(C(=O)c3cn4ccsc4n3)C2)n1,4.99
15,CCOCCn1nc(C)cc1C(=O)N1CCC2(CC1)[C@H](O)C[C@@H]2OCC,4.35
16,COc1ccccc1-c1ncc(CN2CCCC[C@H](N(C)C)C2)s1,-5.23
17,OCC1(O)CCCN(Cc2noc(-c3ccccc3)n2)C1 (stereo not drawn),-4.76
18,CCc1ncc2c(n1)CN(c1nc(C)ccc1C(=O)O)C2,8.25
19,Cc1cccc(-n2nc(CC(C)C)nc2[C@H](C)O)c1,5.54
20,COC(=O)c1cc(OCC2CCC2)cc(C(=O)N[C@H](C)C(N)=O)c1,16.6
21,CCc1nccn1CCC(=O)N1CCOC(c2ccc(F)cc2)C1 (stereo not drawn),-12.5
22,Cc1cc(C2CCC2)nc(NCC(C)(C)N2CCOCC2)n1,11.5
23,CC(=O)c1ccc(C(=O)N(C)Cc2nc(-c3ccccn3)no2)s1,2.45

row,SMILES,cytotoxicity at 10 µM [%]
1,CN(Cc1cc2n(n1)CCCNC2)Cc1n[nH]c2c1CCC2,3.04
2,CN(C)[C@H]1CCN(c2nc(C(C)(C)C)nc3c2cnn3C)C1,-6.12
3,CSCc1noc(-c2ccc(C)c(N3CCNC3=O)c2)n1,-8.77
4,c1ccc(-c2ncc(CN3CCC4(CCNCC4)C3)cn2)cc1,-5.71
5,CCN(C)C(=O)CN1CCC(c2cc(N3CCOCC3)nc(C)n2)CC1,-2.02
6,CN(C)C(C(=O)NCC1(Cn2cccn2)CC1)c1ccc(F)cc1 (stereo not drawn),3.65
7,CN1CCN(C)C2(CCN(Cc3ccc(C4CCCCO4)o3)CC2)C1 (stereo not drawn),0.0773
8,CC(NC(=O)CCCc1ccc(Cl)cc1)c1nnn[nH]1 (stereo not drawn),0.292
9,CNC(=O)[C@@H]1C[C@@H](N)CN1C(=O)CCSCc1ccc(F)cc1,-17.6
10,CS(=O)(=O)c1ccc(-c2cc(O)cc(CCC3CCCCN3)c2)cc1 (stereo not drawn),0.292
11,CCCc1nc(C(=O)N2CCn3nc(C(=O)OC)cc3C2)cs1,8.87
12,O=C(C1CCCCO1)N1CCc2ncnc(NCc3ccon3)c2CC1 (stereo not drawn),13.1
13,CCNC(=O)[C@@H]1C[C@@H](N)CN1C(=O)C1(c2ccc(OC)cc2)CCCC1,3.95
14,CCN1CCN(C(C)(C)CNc2nc(C)cc(C3CCC3)n2)CC1,1.47
15,CC(CCn1cccn1)NCc1n[nH]c2c1CCCCC2 (stereo not drawn),-3.98
16,O=C1CCCN1CCCC(=O)N1CCC2(CC1)[C@H](O)C[C@@H]2O,-2.38
17,O=C(CCCc1cn[nH]c1)N1CCOCC(O)C1 (stereo not drawn),-23
18,Cc1nn(C)c(C)c1C1CCCN1C(=O)c1ccc(C(N)=O)cn1 (stereo not drawn),-4.34
19,CCC(C)C(=O)NS(=O)(=O)c1ccc(C#N)cc1C(F)(F)F (stereo not drawn),-5.25
20,CC1COCCN1Cc1nc(-c2cccc(C(F)(F)F)c2)no1 (stereo not drawn),-13.9
21,c1ccc(-c2nnc(CN3CCCC(Cn4cncn4)C3)o2)cc1 (stereo not drawn),-7.51
22,CCC1c2ccsc2CCN1C(=O)NCc1cccnc1OC (stereo not drawn),-2.28
23,Cc1ccc(NC2CCN(C(=O)c3c(C)oc(C)c3C)CC2)nn1,-2.4

row,SMILES,cytotoxicity at 10 µM [%]
1,COc1ccc(C(CNC(=O)Nc2cc(C)nn2C)N(C)C)cc1 (stereo not drawn),3.31
2,CC1CCCN(C(=O)NCCCn2cncn2)C1 (stereo not drawn),-3.98
3,CC(C)Oc1ncccc1CNC(=O)N1CCSCC1,-11.8
4,COCCc1noc(CN(C)C2CCCN(c3cccnn3)C2)n1 (stereo not drawn),-8.64
5,COc1ncccc1NC(=O)C1CC1,-19.2
6,Cn1cnc2c1CCN(CCOc1ccc(C#N)cc1)C2,-9.47
7,O=C(CCN1CCCC1c1cccc(F)c1)N1CCc2sccc2C1 (stereo not drawn),-10.7
8,CC1CCN(Cn2nc(-c3ccc(F)cc3)oc2=O)CC1,-2.55
9,CCOCC(O)CN1CCN(C(=O)Cc2ccc3c(c2)CCO3)CC1 (stereo not drawn),-18.5
10,O=C(NCc1cc[nH]n1)N(CCCO)C1CCc2ccccc21 (stereo not drawn),-3.27
11,Cc1nc(-c2ccccc2)n(CC(=O)N(C(C)C)C(C)C)n1,-4.57
12,COc1cccc(Nc2nc(C3CCNCC3)c3ccccn23)c1,-2.67
13,OC1CCN(c2cncc(CCC3CCCN3)n2)CC1 (stereo not drawn),-0.24
14,CC(C)N1CCCC1c1cc(CO)[nH]n1 (stereo not drawn),6
15,CNC(=O)c1cc2c(nc1N(C)C)CCN(S(=O)(=O)C1CC1)CC2,0.118
16,NC(=O)COc1ccc(CNCc2ccc(F)cc2)cc1,-2.05
17,Cn1cc(C(=O)NCc2cn3c(n2)CN(CC2CCOCC2)CC3)cn1,-12.9
18,CCCN1CCCn2c(nc(CNC(=O)c3cnoc3C)cc2=O)C1,2.32
19,C=c1ncsc1=C1NN=C(C2CCCN2C(=O)c2ccn(CC)n2)O1 (stereo not drawn),-7.82
20,COc1ccc(OC)c(C(=O)N2C[C@@H]3CC[C@H]2CN(C)C3)c1,4.61
21,O=C(CSc1ccncc1)N1C[C@@H]2CC[C@H]1CN(Cc1cccnc1)C2,4.66
